Assay results from ChEMBL document CHEMBL1147925, “First pharmacophore-based identification of androgen receptor down-regulating agents: discovery of potent anti-prostate cancer agents” (Bioorg Med Chem, 2007).

What was measured:
LNCaP [1] = test: Decrease in androgen receptor protein expression in LNCaP cells by Western blotting; format: functional, cell-based; details: Homo sapiens
Summary of the method: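 Whole-cell lysates were made in 0.1M Tris/0.5% Triton X-100 with protease inhibitor, and protein was measured by Bradford. Samples were run on 10% SDS-PAGE and immunoblotted with anti-AR monoclonal AR441 (1:500), HRP secondary and ECL. Signal was normalized to β-actin, and EC50 was taken from dose-response curves.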

LNCaP [2] = test: Growth inhibition of human LNCaP cells after 5 days by MTT colorimetric assay; details: 120 h

Work on `COc1cc(/C=C/C(=O)CC(=O)/C=C/c2ccc(O)c(OC)c2)ccc1O` [CURCUMIN] yielded an EC50 (LNCaP [1]) of 35 µM.
`Cc1ccc(S(=O)(=O)Nc2ccc(C)cc2[N+](=O)[O-])cc1` was tested, and the EC50 (LNCaP [1]) was 76 µM and the IC50 (LNCaP [2]) was 39.8 µM.
For `O=c1cc(CO)oc(C(Nc2ccccc2)c2ccccc2)c1O` (centres undefined), the EC50 (LNCaP [1]) was 212 µM and the IC50 (LNCaP [2]) was 20.9 µM.
In the case of `CSc1ccc(OS(=O)(=O)c2cccc3nsnc23)cc1`, the EC50 (LNCaP [1]) is reported as 17.5 µM and the IC50 (LNCaP [2]) is reported as over 50 µM.
In the case of `CCOC(=O)c1ccccc1OC(=O)Oc1ccccc1C(=O)OCC`, the EC50 (LNCaP [1]) is reported as 65.5 µM and the IC50 (LNCaP [2]) is reported as 4.5 µM.
`O=C(CNCCCc1ccccc1)c1ccc(O)c(O)c1` gave an EC50 (LNCaP [1]) of 43.5 µM and an IC50 (LNCaP [2]) of 26.9 µM.
Work on `O=C(O)c1ccccc1Nc1cccc(C(F)(F)F)c1` [FLUFENAMIC ACID] yielded an EC50 (LNCaP [1]) of 200 µM.
Compound `CCN(CCO)C(C(=O)c1ccc(Cl)cc1)c1ccc(Cl)cc1` (centres undefined) has an EC50 (LNCaP [1]) of 39.5 µM and an IC50 (LNCaP [2]) of 8.31 µM.
